Data taken from ChEMBL document CHEMBL3576784, “Azolylthioacetamide: A Highly Promising Scaffold for the Development of Metallo-β-lactamase Inhibitors” (ACS Med Chem Lett, 2015).
Active and inactive are the calls of the source. The calls are words filed in the database; no cut-off is given here.

How the values were obtained:
[1] = target: Metallo-beta-lactamase type 2 (Bacteroides fragilis) (UniProt P25910); assay: Inhibition of Bacteroides fragilis metallo-beta-lactamase CcrA expressed in Escherichia coli BL21(DE3) up to 10 uM using cefazolin V substrate pre-incubated for 30 mins by Lineweaver-Burk plot method
Sequence of Metallo-beta-lactamase type 2 (Bacteroides fragilis) (P25910 whole entry): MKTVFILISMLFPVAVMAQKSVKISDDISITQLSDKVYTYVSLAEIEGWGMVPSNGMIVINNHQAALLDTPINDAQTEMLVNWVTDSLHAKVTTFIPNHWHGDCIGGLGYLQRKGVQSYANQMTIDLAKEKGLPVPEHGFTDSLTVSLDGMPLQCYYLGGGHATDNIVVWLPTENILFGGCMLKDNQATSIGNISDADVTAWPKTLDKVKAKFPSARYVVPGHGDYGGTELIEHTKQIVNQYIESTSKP

[2] = Inhibition of metallo-beta-lactamase NDM1 (unknown origin) expressed in Escherichia coli BL21(DE3) up to 10 uM using cefazolin V substrate pre-incubated for 30 mins by Lineweaver-Burk plot method
[3] = target: Beta-lactamase L1 (Stenotrophomonas maltophilia) (UniProt P52700); assay: Inhibition of Stenotrophomonas maltophilia metallo-beta-lactamase L1 expressed in Escherichia coli BL21(DE3) up to 10 uM using cefazolin V substrate pre-incubated for 30 mins by Lineweaver-Burk plot method
Sequence of Beta-lactamase L1 (Stenotrophomonas maltophilia) (P52700 34-290 limits assumed): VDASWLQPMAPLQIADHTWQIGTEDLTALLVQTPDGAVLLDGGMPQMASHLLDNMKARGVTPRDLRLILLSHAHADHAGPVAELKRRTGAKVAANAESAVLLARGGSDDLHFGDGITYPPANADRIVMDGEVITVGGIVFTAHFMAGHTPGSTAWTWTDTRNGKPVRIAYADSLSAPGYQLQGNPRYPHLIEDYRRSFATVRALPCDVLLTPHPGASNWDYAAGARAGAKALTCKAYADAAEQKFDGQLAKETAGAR

[4] = target: Beta-lactamase L1 (Stenotrophomonas maltophilia) (UniProt P52700); assay: Inhibition of Stenotrophomonas maltophilia metallo-beta-lactamase L1 expressed in Escherichia coli BL21(DE3) assessed as cefalexin V antimicrobial MIC incubated at 37 degC for 12 hrs by macrodilution (tube) broth method (reference value: 8 ug/mL)
Summary of the method: (§1)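 β-Lactam antibiotic MIC (μg/mL) against E. coli BL21(DE3) carrying plasmids pMSZ02-CcrA, pET26b-NDM-1, pET26b-ImiS or pET26b-L1. Measured with and without test compound at 16 μg/mL.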

[5] = Inhibition of metallo-beta-lactamase NDM1 (unknown origin) expressed in Escherichia coli BL21(DE3) assessed as cefalexin V antimicrobial MIC incubated at 37 degC for 12 hrs by macrodilution (tube) broth method (reference value: 4 ug/mL); summary of the method: as §1
[6] = target: Metallo-beta-lactamase type 2 (Bacteroides fragilis) (UniProt P25910); assay: Inhibition of Bacteroides fragilis metallo-beta-lactamase CcrA expressed in Escherichia coli BL21(DE3) assessed as cefalexin V antimicrobial MIC incubated at 37 degC for 12 hrs by macrodilution (tube) broth method (reference value: 4 ug/mL); summary of the method: as §1
[7] = target: Beta-lactamase (Aeromonas veronii) (UniProt O31272); assay: Inhibition of Aeromonas veronii metallo-beta-lactamase ImiS expressed in Escherichia coli BL21(DE3) assessed as imipenem antimicrobial MIC incubated at 37 degC for 12 hrs by macrodilution (tube) broth method; summary of the method: as §1
Sequence of Beta-lactamase (Aeromonas veronii) (O31272 as listed by the source): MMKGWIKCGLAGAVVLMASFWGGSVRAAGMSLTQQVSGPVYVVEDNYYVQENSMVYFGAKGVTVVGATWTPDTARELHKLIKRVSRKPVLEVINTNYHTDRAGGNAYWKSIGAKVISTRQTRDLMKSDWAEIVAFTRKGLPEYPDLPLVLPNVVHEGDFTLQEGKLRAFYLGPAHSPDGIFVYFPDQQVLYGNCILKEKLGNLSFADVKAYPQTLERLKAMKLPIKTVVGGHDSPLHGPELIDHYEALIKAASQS

[8] = target: T1, Beta-lactamase IMP-1 (Pseudomonas aeruginosa) (UniProt Q8G9Q0); assay: Inhibition of Pseudomonas aeruginosa metallo-beta-lactamase IMP1 expressed in Escherichia coli BL21(DE3) assessed as imipenem antimicrobial MIC incubated at 37 degC for 12 hrs by macrodilution (tube) broth method (reference value: […] ug/mL)
T1 sequence (whole entry): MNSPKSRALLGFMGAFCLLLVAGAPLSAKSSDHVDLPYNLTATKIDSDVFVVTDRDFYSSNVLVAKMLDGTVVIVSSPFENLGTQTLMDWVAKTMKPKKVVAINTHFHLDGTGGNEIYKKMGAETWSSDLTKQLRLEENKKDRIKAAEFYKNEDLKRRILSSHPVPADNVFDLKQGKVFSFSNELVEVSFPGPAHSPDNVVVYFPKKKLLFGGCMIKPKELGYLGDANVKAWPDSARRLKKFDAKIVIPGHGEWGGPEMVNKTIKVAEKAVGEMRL

[9] = system: Klebsiella pneumoniae; assay: Inhibition of Klebsiella pneumoniae metallo-beta-lactamase expressed in Escherichia coli BL21(DE3) assessed as imipenem antimicrobial MIC incubated at 37 degC for 12 hrs by macrodilution (tube) broth method

| SMILES | inhibition [1] | inhibition [2] | inhibition [3] | MIC [4] [µg/mL] | MIC [5] [µg/mL] | MIC [6] [µg/mL] | MIC [7] [µg/mL] | MIC [8] [µg/mL] | MIC [9] [µg/mL] |
| --- | --- | --- | --- | --- | --- | --- | --- | --- | --- |
| O=C(CSc1nnc(-c2ccccc2C(=O)O)[nH]1)Nc1ccccc1 | inactive | inactive | inactive | 8 | 4 | 4 | 1 | 0.25 | 0.5 |
| O=C(CSc1nnc(-c2ccccc2C(=O)O)[nH]1)Nc1cccc(Cl)c1 | inactive | inactive | inactive | 64 | 4 | 0.5 | < 0.125 | < 0.125 | 0.5 |
| O=C(CSc1nnc(-c2ccccc2C(=O)O)[nH]1)Nc1nc2ccccc2[nH]1 | inactive | inactive | inactive | 8 | 4 | 4 | 1 | 0.25 | 0.5 |
| O=C(CSc1nnc(-c2ccccc2C(=O)O)[nH]1)Nc1ccccc1Cl | inactive | inactive | inactive | 64 | 4 | 2 | 0.25 | < 0.125 | 0.5 |
| O=C(O)CCc1nnc(SCC(=O)Nc2ccccc2)[nH]1 | inactive | inactive | inactive |  |  |  |  |  |  |
| O=C(CSc1nnc(-c2ccccc2C(=O)O)[nH]1)NCc1ccccc1 | inactive | inactive | inactive | 16 | 4 | 4 | 1 | < 0.125 | 0.5 |
| O=C(CSc1nnc(-c2ccccc2C(=O)O)[nH]1)Nc1ccc([N+](=O)[O-])cc1 | inactive | inactive | inactive | 16 | 4 | 2 | 0.5 | 0.25 | 0.5 |
| O=C(CSc1nnc(-c2ccccc2C(=O)O)[nH]1)Nc1nc2ccccc2s1 | inactive | inactive | inactive | 8 | 4 | < 0.125 | 1 | < 0.125 | 0.5 |
| O=C(CSc1nnc(-c2ccccc2C(=O)O)[nH]1)Nc1ccc(Cl)cc1 | inactive | inactive | inactive | 8 | 4 | < 0.125 | 0.5 | 0.25 | 0.5 |
| O=C(O)CCc1nnc(SCC(=O)Nc2nc3ccccc3[nH]2)[nH]1 | inactive | inactive | inactive |  |  |  |  |  |  |
| O=C(O)CCc1nnc(SCC(=O)Nc2nc3ccccc3s2)[nH]1 | inactive | inactive | inactive |  |  |  |  |  |  |
| O=C(O)CCCc1nnc(SCC(=O)Nc2nc3ccccc3[nH]2)[nH]1 | inactive | inactive | inactive |  |  |  |  |  |  |
| O=C(CSc1nnc(-c2ccccc2C(=O)O)[nH]1)Nc1ccccc1[N+](=O)[O-] | inactive | inactive | inactive | > 128 | 4 | 0.25 | < 0.125 | < 0.125 | 0.5 |
| O=C(CSc1nnc(-c2ccccc2C(=O)O)[nH]1)Nc1cccc([N+](=O)[O-])c1 | inactive | inactive | inactive | 8 | 4 | 2 | 0.25 | < 0.125 | 0.5 |
| O=C(O)CCc1nnc(SCC(=O)Nc2ccc(Cl)cc2)[nH]1 | inactive | inactive | inactive |  |  |  |  |  |  |
